Results reported in ChEMBL document CHEMBL1124097, “9-(2-Fluorobenzyl)-6-(alkylamino)-9H-purines. A new class of anticonvulsant agents” (1988).

Key:
Type in all cases: functional
Rattus norvegicus [1] = test: Anticonvulsant activity against maximal electroshock-induced seizures in rats after ip administration at 25 mg/kg (compared to standard); conditions: route intraperitoneal
Rattus norvegicus [2] = test: Anticonvulsant activity against maximal electroshock-induced seizures in rats after intraperitoneal administration.; conditions: ip
Summary of the method: (§1)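 Male Sprague-Dawley rats were protected against maximal electroshock-induced seizures. The ED50 is the dose that protects 50% of animals from the hind-limb extensor component, calculated by the method of Miller. For ED50s given with standard error, at least 12 animals per dose level and four doses per compound were used. Otherwise, three doses with six animals per point were used.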

Rattus norvegicus [3] = test: Anticonvulsant activity against maximal electroshock-induced seizures in rats after oral administration; summary of the method: as §1

SMILES | inhibition in vivo at 25 mg/kg (Rattus norvegicus [1]) | ED50 (Rattus norvegicus [2]) | ED50 (Rattus norvegicus [3])
CNc1ncnc2c1ncn2Cc1cccc(O)c1 | 0% |  | 
CNc1ncnc2c1ncn2Cc1ccccc1C |  | 10 mg/kg | 25 mg/kg
CN(C)c1ncnc2c1ncn2Cc1ccccc1 |  | 6 mg/kg | 12 mg/kg
CNc1ncnc2c1ncn2Cc1cccc(OCc2ccccc2)c1 | 17% |  | 
CNc1ncnc2c1ncn2Cc1ccccc1C(F)(F)F |  | 20 mg/kg | 
CNc1ncnc2c1ncn2Cc1cccc(F)c1 |  | 7 mg/kg | 
Fc1ccccc1Cn1cnc2c(N3CCC3)ncnc21 |  | > 50 mg/kg | 
CN(C=O)c1ncnc2c1ncn2Cc1ccccc1F |  | 11 mg/kg | 25 mg/kg
CNc1ncnc2c1ncn2Cc1ccc(N)cc1 |  | 25 mg/kg | 
CN(C)c1ncnc2c1ncn2Cc1c(F)cccc1Cl |  | 5 mg/kg | 10 mg/kg
Fc1ccccc1Cn1cnc2c(NC3CCC3)ncnc21 |  | 33 mg/kg | 
CNc1ncnc2c1ncn2Cc1ccccc1 |  | 5 mg/kg | 12 mg/kg
CNc1ncnc2c1ncn2Cc1cccc(F)c1F |  | 18 mg/kg | > 50 mg/kg
CNc1ncnc2c1ncn2Cc1ccc(F)cc1 | 33% |  | 
Nc1ncnc2c1ncn2Cc1ccccc1F |  | 4.5 mg/kg | 12 mg/kg
CNc1ncnc2c1ncn2Cc1c(F)cccc1F |  |  | 2.7 mg/kg
O=C1NC(=O)C(c2ccccc2)(c2ccccc2)N1 [PHENYTOIN] |  | 9.6 mg/kg | 
CNc1ncnc2c1ncn2Cc1ccccc1Cl |  | 6.2 mg/kg | 12.5 mg/kg
CNc1ncnc2c1ncn2Cc1c(F)cccc1Cl |  | 12.5 mg/kg | 
Fc1ccccc1Cn1cnc2c(N3CCCC3)ncnc21 |  | 12.5 mg/kg | 35 mg/kg
CC(C)(C)Nc1ncnc2c1ncn2Cc1ccccc1F |  | > 50 mg/kg | 
CNc1ncnc2c1ncn2Cc1ccc([N+](=O)[O-])cc1 | 0% |  | 
CNc1ncnc2c1ncn2Cc1ccc(F)cc1F |  | 20 mg/kg | 
